Test results reported in ChEMBL document CHEMBL5329223, “Newly synthesized 6-substituted piperazine/phenyl-9-cyclopentyl containing purine nucleobase analogs act as potent anticancer agents and induce apoptosis via inhibiting Src in hepatocellular carcinoma cells” (RSC Med Chem, 2023).
Calls of active or inactive are those of the source. The rule behind the calls is not given here.

Tests used:
SNU-423 = assay: Cytotoxicity against human SNU-423 cells assessed as cell growth inhibition incubated for 72 hrs by SRB assay; assay type: functional, cell-based; conditions: SNU-423, 72 h
Method in brief: (§1)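 Cells seeded at 1000–3000 per well, treated after 24 h with 2.5–40 μM (40, 20, 10, 5, 2.5 μM) for 72 h, in duplicate or triplicate; DMSO negative control. Fixed with 10% TCA 1 h at 4 °C, stained with 0.4% SRB in 1% acetic acid, dye solubilized in 10 mM TBS, A515 read; OD normalized to DMSO control, IC50 from growth-inhibition curves.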

HCT-116 = assay: Cytotoxicity against human HCT-116 cells assessed as cell growth inhibition incubated for 72 hrs by SRB assay; assay type: functional, cell-based; conditions: HCT-116, 72 h; method in brief: as §1
SNU-182 = assay: Cytotoxicity against human SNU-182 cells assessed as cell growth inhibition incubated for 72 hrs by SRB assay; assay type: functional, cell-based; conditions: for IC50: SNU-182, 72 h; method in brief: as §1
PLC = assay: Cytotoxicity against human PLC cells assessed as cell growth inhibition incubated for 72 hrs by SRB assay; assay type: functional, cell-based; method in brief: as §1
SNU-398 = assay: Cytotoxicity against human SNU-398 cells assessed as cell growth inhibition incubated for 72 hrs by SRB assay; assay type: functional, cell-based; conditions: SNU-398, 72 h; method in brief: as §1
SNU-387 = assay: Cytotoxicity against human SNU-387 cells assessed as cell growth inhibition incubated for 72 hrs by SRB assay; assay type: functional, cell-based; conditions: SNU-387, 72 h; method in brief: as §1
Mahlavu [1] = assay: Cytotoxicity against human Mahlavu cells assessed as cell growth inhibition incubated for 72 hrs by SRB assay; assay type: functional, cell-based; method in brief: as §1
SNU-449 = assay: Cytotoxicity against human SNU-449 cells assessed as cell growth inhibition incubated for 72 hrs by SRB assay; assay type: functional, cell-based; conditions: SNU-449, 72 h; method in brief: as §1
MCF7 = assay: Cytotoxicity against human MCF7 cells assessed as cell growth inhibition incubated for 72 hrs by SRB assay; assay type: functional, cell-based; conditions: MCF7, 72 h; method in brief: as §1
HepG2 = assay: Cytotoxicity against human HepG2 cells assessed as cell growth inhibition incubated for 72 hrs by SRB assay; assay type: functional, cell-based; conditions: HepG2, 72 h; method in brief: as §1
[2] = Cytotoxicity against human FOCUS cells assessed as cell growth inhibition incubated for 72 hrs by SRB assay; assay type: functional, cell-based; method in brief: as §1
SNU-475 = assay: Cytotoxicity against human SNU-475 cells assessed as cell growth inhibition incubated for 72 hrs by SRB assay; assay type: functional, cell-based; conditions: SNU-475, 72 h; method in brief: as §1
Hep 3B2 = assay: Cytotoxicity against human Hep3B cells assessed as cell growth inhibition incubated for 72 hrs by SRB assay; assay type: functional, cell-based; method in brief: as §1
Huh-7 [3] = assay: Cytotoxicity against human Huh-7 cells assessed as cell growth inhibition incubated for 72 hrs by SRB assay; assay type: functional, cell-based; conditions: Huh-7, 72 h; method in brief: as §1
Huh-7 [4] = assay: Induction of apoptosis in human Huh-7 cells assessed as increase in PARP-1 cleavage at 5 uM incubated for 72 hrs by Western blot analysis; assay type: functional, cell-based
Method in brief: (§2)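 Huh7 cells (300 000 per dish) treated 24 h after seeding with 5 μM or DMSO for 72 h. Immunoblot for PARP-1, phospho-Src Tyr416, Src, Rb, phospho-Rb Ser807/811, Cdk2; calnexin and actin as loading controls.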

Huh-7 [5] = assay: Upregulation of intracellular ATP level in human Huh-7 cells at 5 uM incubated for 72 hrs by Kinase Glo assay; assay type: functional, cell-based
Method in brief: (§3)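 Huh7 and Mahlavu cells grown 24 h, then treated with 5 μM for 72 h. Lysates protein-normalized by Bradford; ATP read by Kinase-Glo Plus luminescence per kit protocol. Staurosporine positive control, DMSO negative control.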

Huh-7 [6] = assay: Induction of cell cycle arrest in human Huh-7 cells assessed as increase in accumulation of cells at subG1 phase at 5 uM incubated for 72 hrs by PI staining based flow cytometry; assay type: functional
Method in brief: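 Huh7 and Mahlavu cells serum-starved 24 h to synchronize, then given 5 μM or DMSO in fresh growth medium for 72 h. Trypsinized, fixed in ice-cold 70% ethanol at least 3 h at −20 °C, PI-stained with a cell cycle kit, analyzed by flow cytometry for SubG1.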

Mahlavu [7] = assay: Upregulation of intracellular ATP level in human Mahlavu cells at 5 uM incubated for 72 hrs by Kinase Glo assay; assay type: functional, cell-based; method in brief: as §3
Huh-7 [8] = assay: Cytotoxicity against human Huh-7 cells assessed as cell growth inhibition at 0.625 to 5 uM measured upto 72 hrs by RT-CES analysis; assay type: functional, cell-based; conditions: dose 0.625-5 µM
Method in brief: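 Huh7 cells, 2000 per well, treated 24 h after seeding alongside DMSO control; cell index from impedance recorded every 30 min; plots for each concentration normalized to DMSO-treated cells.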

Huh-7 [9] = assay: Induction of morphological changes in human Huh-7 cells assessed as horseshoe-like condensed nuclei at 5 uM incubated for 72 hrs by Hoechst 33258 dye based microscopy; assay type: functional, cell-based
Method in brief: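 Huh7 cells on coverslips (50 000 per well) given 5 μM or DMSO 24 h after seeding for 72 h; permeabilized with ice-cold methanol 10 min, Hoechst 33258 stain 5 min in the dark, imaged by fluorescence microscopy with 40× objective.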

[10] = target: Proto-oncogene tyrosine-protein kinase Src (Homo sapiens) (UniProt P12931); assay: Inhibition of Src activation in human Huh-7 cells assessed as decrease in phosphorylated Src level at 5 uM incubated for 72 hrs by Western blot analysis; assay type: cell-based; method in brief: as §2
Sequence of Proto-oncogene tyrosine-protein kinase Src (Homo sapiens) (P12931 2-536 limits assumed): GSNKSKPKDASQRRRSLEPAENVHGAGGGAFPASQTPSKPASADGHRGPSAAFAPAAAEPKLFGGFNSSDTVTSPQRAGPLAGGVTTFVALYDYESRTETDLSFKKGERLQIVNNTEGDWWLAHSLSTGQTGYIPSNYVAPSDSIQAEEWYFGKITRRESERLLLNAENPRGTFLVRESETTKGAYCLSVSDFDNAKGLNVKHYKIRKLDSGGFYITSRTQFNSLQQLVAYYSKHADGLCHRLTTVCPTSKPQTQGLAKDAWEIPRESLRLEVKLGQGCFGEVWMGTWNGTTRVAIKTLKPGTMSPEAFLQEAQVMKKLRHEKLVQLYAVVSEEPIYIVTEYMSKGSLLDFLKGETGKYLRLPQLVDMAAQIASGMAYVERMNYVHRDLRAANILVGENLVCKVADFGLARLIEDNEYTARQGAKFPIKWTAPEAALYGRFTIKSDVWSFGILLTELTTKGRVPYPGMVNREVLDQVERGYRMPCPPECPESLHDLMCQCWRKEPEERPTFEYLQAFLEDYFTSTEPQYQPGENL

Row | Structure (SMILES) | IC50 (SNU-423) [µM] | IC50 (HCT-116) [µM] | IC50 (PLC) [µM] | IC50 (SNU-398) [µM] | IC50 (SNU-387) [µM] | IC50 (Mahlavu [1]) [µM] | IC50 (SNU-449) [µM] | IC50 (MCF7) [µM] | IC50 (HepG2) [µM] | IC50 [2] [µM] | IC50 (SNU-475) [µM] | IC50 (Hep 3B2) [µM] | IC50 (Huh-7 [3]) [µM] | IC50 (SNU-182) [µM] | further results
1 | COc1ccc(S(=O)(=O)N2CCN(c3ncnc4c3ncn4C3CCCC3)CC2)cc1 | 6.8 | 10.4 | 84.6 | 6.9 | 15.8 | 9 | 20 | 8.6 | 2.7 | 10.1 | 57.5 | 71.8 | 7.1 |  | growth inhibition (GI) (SNU-182): inactive
2 | COc1ccc(N2CCN(c3ncnc4c3ncn4C3CCCC3)CC2)cc1 | 15 | 5 | 9.3 | 0.3 | 38 | 0.6 | 2 | 1 | 0.3 | 2.6 | 13 | 0.3 | 1.3 | 13 | Activity (Huh-7 [4]): Active; Activity (Huh-7 [5]): inactive; Activity (Huh-7 [6]): Active; Activity (Mahlavu [7]): inactive; growth inhibition (GI) (Huh-7 [8]): Active; Activity (Huh-7 [9]): Active
3 | Cc1ccc(N2CCN(c3ncnc4c3ncn4C3CCCC3)CC2)cc1 | 17.5 | 1.9 | 20.7 | 1.9 | 88 | 4.2 | 17 | 6.4 | 0.9 | 5 | 17.7 | 3.1 | 1.4 | 61 | 
4 | Nc1nc(F)nc2c1ncn2[C@@H]1O[C@H](CO)[C@@H](O)[C@@H]1O [FLUDARABINE] | 32.6 | 8.3 | 41.7 | 0.2 | 33.8 | 14.2 | 25.1 |  | 17 | 13.7 | 41.5 | 27.8 | 24.4 | 37.2 | 
5 | O=S(=O)(c1ccc(F)cc1)N1CCN(c2ncnc3c2ncn3C2CCCC2)CC1 | 9.5 | 12 | 15.4 | 8 | 11.1 | 11.4 | 16.3 | 5.2 | 4.8 | 12.6 | 21.6 | 6.1 | 9 | 47.9 | 
6 | Nc1nc(Cl)nc2c1ncn2[C@H]1C[C@H](O)[C@@H](CO)O1 [CLADRIBINE] | 6.7 | < 0.1 | 9.1 | < 0.1 | 7.1 | < 0.1 | 37.3 |  | 0.4 | < 0.1 | 2.5 | 0.1 | 0.6 | 23.3 | 
7 | COc1ccc(-c2ncnc3c2ncn3C2CCCC2)cc1 |  | 39 |  |  |  |  |  | 19.5 |  |  |  |  | 10.6 |  | 
8 | O=S(=O)(c1ccc(C(F)(F)F)cc1)N1CCN(c2ncnc3c2ncn3C2CCCC2)CC1 |  | 32.4 |  |  |  |  |  | 12.7 |  |  |  |  | 12.3 |  | 
9 | Clc1ccc(N2CCN(c3ncnc4c3ncn4C3CCCC3)CC2)cc1 | 4 | 0.6 | 19.3 | 1.8 | 2 | 4 | 6.9 | 4.1 | 0.01 | 2 | 12.3 | 0.4 | 0.1 | 12.2 | Activity (Huh-7 [5]): inactive; Activity (Huh-7 [6]): Active; Activity (Mahlavu [7]): inactive; inhibition [10]: Active; growth inhibition (GI) (Huh-7 [8]): Active; Activity (Huh-7 [9]): Active
10 | O=S(=O)(c1ccc(Cl)cc1)N1CCN(c2ncnc3c2ncn3C2CCCC2)CC1 |  | 44.8 |  |  |  |  |  | 10.5 |  |  |  |  | 34.4 |  | 
11 | FC(F)(F)c1ccc(-c2ncnc3c2ncn3C2CCCC2)cc1 |  | 6 |  |  |  |  |  | 20.3 |  |  |  |  | 29.8 |  | 
12 | Fc1ccc(-c2ncnc3c2ncn3C2CCCC2)cc1 |  | 6.1 |  |  |  |  |  | 15.6 |  |  |  |  | 6.7 |  | 
13 | O=S(=O)(c1ccccc1)N1CCN(c2ncnc3c2ncn3C2CCCC2)CC1 |  | 12 |  |  |  |  |  | 11.2 |  |  |  |  | 13.1 |  | 
